Rows were chosen to be rich in hits. Some 2.9% of all compounds tested hit in one or more screens of this group.
OX1R antag-1: OX1R (HCRTR1) antagonists, primary screen, fluorescence, CHO/OX1R cells, Fluo-8 calcium, orexin A | Orexin/Hypocretin receptor type 1 (Homo sapiens), O43613 | Fluo-8 calcium fluorescence | inhibition, % at 5 µM | 0.43% of 330,000 active;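 active = inhibition above its plate's threshold, mean inhibition of all tested compounds on the plate plus 3 SD, cut at about 37% in these data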
Target sequence (O43613 whole entry, looked up): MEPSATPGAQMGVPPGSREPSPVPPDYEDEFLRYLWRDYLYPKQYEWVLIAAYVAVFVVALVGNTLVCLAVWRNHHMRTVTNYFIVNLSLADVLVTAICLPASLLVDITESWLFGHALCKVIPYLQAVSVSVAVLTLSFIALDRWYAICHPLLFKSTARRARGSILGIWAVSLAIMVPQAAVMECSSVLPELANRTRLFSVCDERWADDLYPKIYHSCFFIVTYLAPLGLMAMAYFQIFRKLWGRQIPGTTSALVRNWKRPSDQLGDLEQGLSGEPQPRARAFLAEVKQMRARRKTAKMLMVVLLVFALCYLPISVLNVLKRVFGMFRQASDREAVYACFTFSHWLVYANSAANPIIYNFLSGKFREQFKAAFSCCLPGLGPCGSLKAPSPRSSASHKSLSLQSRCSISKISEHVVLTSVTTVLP
CHO-K1 Ca ag: counter-screen for M1 agonists: effect in parental CHO-K1 cells; Fluo-8 calcium fluorescence; scaled to maximal ATP response, vehicle zero; 0.48% of 360,000 active; activation, % at 3 µM; in the data active = activation above about 15%;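 also: untransfected CHO-K1 host cells lacking M1 receptor as counterscreen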
CHO-K1 Ca antag: M1 antagonist counterscreen hit in parental CHO-K1 cells; inhibition, % at 3 µM; AID 602250; ATP-induced calcium, Fluo-8 fluorescence; 0.6% of 360,000 active;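 active = inhibition above a per-plate cutoff, the plate's mean sample inhibition plus 3 SD, cut at about 24% in these data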
OX1R antag-2: antagonists of human orexin 1 receptor (OX1R); inhibition, % at 6.6 µM; OX1R-expressing cells, FRET antagonist read-out; AID 485270, 2010; 1.8% of 330,000 active; in the data active = inhibition mostly above about 38%, no sharp cut-off; inactive = mostly below about 40%
CHO-K1 Ca PAM: nonselective calcium activators in parental CHO-K1 cells, primary screen, counter-screen for M1 PAM project, cell-based, Fluo-8 calcium fluorescence, full deck, 1536-well; AID 602247, 2012; ATP EC20; 0% at ATP EC20, 100% at ATP max; activation, % at 3 µM; 0.02% of 360,000 active;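 active = activation above the run cutoff, the mean activation of all test compounds plus 3 SD, cut at about 40% in these data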;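 also: peak over basal fluorescence ratio in a 140 s read after ATP addition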
CHO parental Ca: ATP-evoked calcium signal inhibitors, parental CHO, primary screen, counter-screen for OX1R antagonist project, cell-based, fluorescence, Fluo-8 calcium dye; parental CHO-K1, ATP-induced calcium, Fluo-8 fluorescence; inhibition, % at 5.6 µM; 0.63% of 330,000 active;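 active = inhibition above that plate's mean sample inhibition plus 3 SD, cut at about 26% in these data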
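Assay system – parental CHO cells · Reagent – ATP stimulus · Detection – intracellular calcium via Fluo-8 no-wash fluorescent dye · Evaluation – percent inhibition of ATP-evoked calcium rise, normalized to controls · Controls – ATP wells versus no-ATP DMSO wells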
Numbers stand for hits; n = inactive; x = no result shown.

SMILES	OX1R antag-1	CHO-K1 Ca ag	CHO-K1 Ca antag	OX1R antag-2	CHO-K1 Ca PAM	CHO parental Ca
Cc1ccc(NS(=O)(=O)c2ccc(C(=O)NCC(c3ccco3)N(C)C)cc2)cc1 (stereo not drawn)	n	26.1	n	n	n	n
CCCCC(=O)Nc1ncc(S(=O)(=O)c2ccc([N+](=O)[O-])cc2)s1	n	n	n	n	n	n
O=C(N/N=C/c1cc([N+](=O)[O-])ccc1Cl)c1ccc2nc[nH]c2c1	n	n	n	62	n	n
O=C(CN1CCN(Cc2cccc(C(F)(F)F)c2)CC1)NCC(=O)Nc1ccc(F)c(F)c1F	x	n	n	x	n	x
C[C@@H]1NC(=O)c2cc([N+](=O)[O-])cc(I)c2OCC[C@@H](C(=O)NC(CC(=O)O)C(N)=O)NC(=O)[C@H](CCC(=O)O)NC1=O (stereo partly drawn)	n	x	x	61.8	x	n
COC(=O)c1sccc1NC(=O)CC1C(=O)NCCN1C(=O)c1ccc(F)cc1 (stereo not drawn)	n	n	n	n	n	n
O=S(=O)(/C=C/c1ccccc1)c1ccccc1	n	n	n	n	n	n
COc1ccc(-c2noc(CNC(=O)c3ccc4c(c3)OCO4)n2)cc1OC	n	n	n	n	n	n
C=C1CC(C(=O)N/N=C/c2ccc(O)cc2)C1	n	n	25.1	n	n	n
COc1ccc(-c2cccc(NC(=O)COc3ccc(Cl)cc3)c2)nn1	n	n	n	n	n	n
COc1cc(/C=N/NC(=O)C(=O)/C=C2\NC3(CCCC3)Cc3ccccc32)ccc1O	n	n	n	61	n	n
Cc1cc(C)nc(/N=C(\N)Nc2ccc(-c3ccccc3)cc2)n1	n	26.7	n	n	n	n
O=C(Nc1ccon1)c1sc2cc(Cl)ccc2c1Cl	n	n	n	n	n	n
Cc1ccc(S(=O)(=O)/N=C2/C=C(C3C(=O)CC(C)(C)CC3=O)C(=O)c3ccccc32)cc1	n	n	n	63	n	n
CC(C)c1ccc(N=c2c([N+](=O)[O-])nn(-c3ccc4c(c3)OCCO4)n2O)cc1	n	n	n	n	n	n
Cc1ccc(CS(=O)(=O)c2cn(CC(=O)Nc3ccon3)c3ccccc23)cc1	n	19	n	n	n	n
COc1cc(/C=C(\C#N)C(=O)NCCc2ccccc2)cc(OC)c1O	n	n	n	n	n	n
C[C@H]1CN([C@@H](C)CO)C(=O)CCCn2cc(nn2)CO[C@@H]1CN(C)S(=O)(=O)c1ccc(C#N)cc1	x	n	n	x	n	x
CCN(C(=O)COC(=O)CNC(=O)c1cccs1)c1c(N)n(Cc2ccccc2)c(=O)[nH]c1=O	x	n	n	x	n	x
CCc1sc(NC(C)=O)nc1-c1ccccc1	n	n	n	n	n	n
Cc1c(C(=O)O)c(O)cc2c1C(=O)c1c(O)c([C@@H]3O[C@H](CO)[C@@H](O)[C@H](O)[C@H]3O)c(O)c(O)c1C2=O	n	n	n	71	n	n
COC(=O)C1=C(C)NC(C)=C(C(=O)OC)C1c1ccc2ccccc2n1	n	n	n	n	n	n
Cc1cccc(C)c1NC(=O)CN1C(=O)CCSc2ccc(S(=O)(=O)N3CCCC3)cc21	n	n	n	n	n	n
Cc1cc(C(=O)Nc2ccc(S(=O)(=O)N3CCCC3)cc2)cs1	n	n	25	n	n	n
N=c1c(C(=O)NC2CCCC2)cc2c(=O)n3ccccc3nc2n1CC1CCCO1 (stereo not drawn)	n	n	n	50.1	n	n
SMILES	OX1R antag-1	CHO-K1 Ca ag	CHO-K1 Ca antag	OX1R antag-2	CHO-K1 Ca PAM	CHO parental Ca
CN(C)c1nc(Nc2ccc(Cl)cc2)nc(OCC#N)n1	n	n	27	n	n	n
Cn1cc([N+](=O)[O-])c(C(=O)Nc2ccc(Br)cn2)n1	n	n	n	50	n	n
CC1(c2ccc([N+](=O)[O-])cc2)NC(=O)N(CC(=O)c2ccc3c(c2)OCO3)C1=O (stereo not drawn)	n	30	n	n	n	n
Cc1cc2[nH]c(=O)c(=O)[nH]c2cc1S(=O)(=O)N1CCN(c2ccccc2)CC1	n	n	n	n	n	n
Cn1c(N)c(C(=O)Nc2ccccc2F)sc1=S	n	n	n	n	n	n
CC(C)[C@H](NC(=O)c1ccccc1)C(=O)OCC(=O)c1ccc2c(c1)NC(=O)CO2	n	n	n	n	n	n
Cc1ccc(C(=O)CCC(=O)Nc2cccc(C)c2)cc1	x	n	n	x	n	x
CCOc1ccccc1C(=O)NC(C(=O)N(C)Cc1ccc2c(c1)OCO2)C(C)C (stereo not drawn)	n	n	n	n	n	n
COc1cc(/C=C2/S/C(=N/S(=O)(=O)Cc3ccccc3)NC2=O)c([N+](=O)[O-])cc1OC	n	n	n	41	n	n
CCCCN(C(=O)C(C)Oc1cccc(Cl)c1)c1c(N)n(CCC)c(=O)[nH]c1=O (stereo not drawn)	n	n	n	n	n	n
Cc1cccc(N=NC(=S)NNc2cccc(C)c2)c1	x	n	n	x	n	x
Cn1cc([N+](=O)[O-])c(C(=O)N/N=C/c2ccncc2)n1	n	n	n	75	n	n
CC(C)Cn1c2c(c(O)c(C(=O)Nc3ccc(F)cc3)c1=O)CCCC2	n	n	25	n	n	n
CCCCC(CC)C(=O)Nc1ncc([N+](=O)[O-])s1 (stereo not drawn)	n	n	26	n	n	38
CC(=O)c1cc(F)c(N2CCN(C(=O)Cc3ccccc3)CC2)cc1C	58.5	n	n	n	n	n
CSC1=NSC2=NC(=O)/C(=C/c3coc4ccc(O)cc4c3=O)C(=N)N12	47	27	35	n	n	37
CN(C(=O)c1cccc(NC(=O)Cc2ccc(NC(=O)C3CCCN(C(=O)C4CCC4)C3)cc2)c1)C1CCCC1 (stereo not drawn)	x	n	n	x	n	x
CCOc1ccc(-c2c(C(=O)N/N=C/c3cccs3)nnn2-c2nonc2N)cc1	n	n	n	n	n	n
Cn1nnnc1NCc1ccccc1F	n	n	n	n	n	n
CCOc1ccc(C(=O)Nc2ccc(N3CCN(C(C)=O)CC3)cc2)cc1[N+](=O)[O-]	n	n	n	n	n	n
Oc1ccccc1-c1cc(-c2ccc3c(c2)OCCO3)n[nH]1	n	n	n	59.0	n	n
CCOC(=O)C1CCN(C(=O)COC(=O)Cc2ccc(Cl)cc2)CC1	n	n	n	n	n	n
O=C(COc1ccccc1)OCC(=O)c1ccc(S(=O)(=O)N2CCCCC2)cc1	n	n	n	n	n	n
COc1ccc(Br)cc1/C=N/NC(=O)c1ccc(OC)c(OC)c1	n	n	n	43	n	n
Cc1ccc2nc(SCc3nc4ccccc4c(=O)[nH]3)[nH]c2c1	n	n	29	n	n	n
Cn1nc(-c2ccc(Cl)cc2)nc2c(=O)n(C)c(=O)nc1-2	n	x	x	91	x	n
O=C(O)c1cc(Cl)ccc1-c1ccc(/C=C/c2cc(C(F)(F)F)[nH]c(=O)n2)o1	n	26	n	n	n	n

Screening results deposited in PubChem BioAssay by The Scripps Research Institute Molecular Screening Center.
